Measured values from ChEMBL document CHEMBL4350961, “Discovery of Pyrrolo[3,2- d]pyrimidin-4-one Derivatives as a New Class of Potent and Cell-Active Inhibitors of P300/CBP-Associated Factor Bromodomain” (J Med Chem, 2019).
Active and inactive are the calls of the source. The calls are words filed in the database; no cut-off is given here.

Columns and labels:
[1] = molecular target: Bromodomain and WD repeat-containing protein 1 (Homo sapiens) (UniProt Q9NSI6); assay: Binding affinity to human partial length WDR9 bromodomain 2 (A1310 to E1430 residues) expressed in bacterial expression system at 1 uM by BROMOscan assay
How it was run: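 Outsourced competition-binding profiling (BROMOscan) at a single concentration of 1 µM against 32 recombinant bromodomains; binding expressed as percentage of control.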

[2] = molecular target: [Pyruvate dehydrogenase (acetyl-transferring)] kinase isozyme 2, mitochondrial (Homo sapiens) (UniProt Q15119); assay: Inhibition of human PDHK2 at 10 uM by radiometric method
How it was run: (§1)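 Kinase panel of 422 kinases screened by Eurofins KinaseProfiler at a single test-compound concentration of 10 µM.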

[3] = molecular target: Proto-oncogene tyrosine-protein kinase receptor Ret (Homo sapiens) (UniProt P07949); assay: Inhibition of human Ret (658 to end residues) using KKKSPGEYVNIEFG as substrate measured after 40 mins in presence of [gamma33P]ATP by scintillation counting method; how it was run: as §1
[4] = tested on: PI3-kinase p110-alpha/p85-alpha (Homo sapiens), P27986+P42336 [E542K]; assay: Inhibition of recombinant full-length mouse PI3K p110alpha/p85alpha E542K mutant at 10 uM using phosphatidylinositol-4, 5-bisphosphate as substrate measured after 40 mins by HTRF assay; type: protein-complex assay
[5] = molecular target: Casein kinase I (Homo sapiens) (UniProt Q9HCP0+P78368+P48730+P49674+P48729); assay: Inhibition of CK1 (unknown origin) at 10 uM; type: protein assay; how it was run: as §1
[6] = molecular target: Transcription intermediary factor 1-alpha (Homo sapiens) (UniProt O15164); assay: Binding affinity to human partial length TRIM24 (P790 to P977 residues) expressed in bacterial expression system at 1 uM by BROMOscan assay
How it was run: (§2)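 BROMOscan bromodomain cross-screen run by an outside service, compound at 1 µM against 32 recombinant bromodomains. Binding given as percent of control.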

[7] = molecular target: Histone acetyltransferase p300 (Homo sapiens) (UniProt Q09472); assay: Binding affinity to human N-terminal His-tagged EP300 assessed as change in melting temperature at 10 uM by SYPRO orange dye-based fluorescence assay
How it was run: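 Thermal shift with His-tagged human bromodomain at 2 μM final in 10 mM HEPES pH 7.5, 500 mM NaCl. Compound at 10 μM final with 0.1% DMSO; SYPRO Orange at 1:1000. Equilibrated 3 min at 25 °C, then heated from 25 to 95 °C at 1 °C/min. Melting temperature shift taken from fluorescence; at least duplicate.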

[8] = molecular target: [Pyruvate dehydrogenase (acetyl-transferring)] kinase isozyme 4, mitochondrial (Homo sapiens) (UniProt Q16654); assay: Inhibition of recombinant full-length human PDHK4 at 10 uM using KKKYHGHSMSDPGVSYRT as substrate measured after 40 mins in presence of [gamma33P]ATP by scintillation counting method
[9] = molecular target: Myosin-IIIb (Homo sapiens) (UniProt Q8WXR4); assay: Inhibition of recombinant full-length human MYO3B (1 to 326 residues) at 10 uM using RLGRDKYKTLRQIRQ as substrate measured after 40 mins in presence of [gamma33P]ATP by scintillation counting method
[10] = tested on: Serine/threonine-protein kinase B-raf (Homo sapiens), P15056 [V600E]; assay: Inhibition of recombinant human BRAF V599E mutant (416 to end residues) at 10 uM using myelin basic protein as substrate measured after 40 mins in presence of [gamma33P]ATP by scintillation counting method
[11] = molecular target: Bromodomain-containing protein 1 (Homo sapiens) (UniProt O95696); assay: Binding affinity to human partial length BRD1 (E556 to A688 residues) expressed in bacterial expression system at 1 uM by BROMOscan assay; how it was run: as §2
[12] = molecular target: Serine/threonine-protein kinase PAK 5 (Homo sapiens) (UniProt Q9P286); assay: Inhibition of recombinant human PAK5 (425 to end residues) at 10 uM using RRRLSFAEPG as substrate measured after 40 mins in presence of [gamma33P]ATP by scintillation counting method
[13] = molecular target: Calcium/calmodulin-dependent protein kinase kinase 1 (Homo sapiens) (UniProt Q8N5S9); assay: Inhibition of recombinant full-length human CAMKk1 at 10 uM using calmodulin as substrate measured after 40 mins in presence of [gamma33P]ATP by scintillation counting method
[14] = molecular target: PAS domain-containing serine/threonine-protein kinase (Homo sapiens) (UniProt Q96RG2); assay: Inhibition of recombinant human PASK (995 to end residues) at 10 uM using KKLNRTLSFAEPG as substrate measured after 40 mins in presence of [gamma33P]ATP by scintillation counting method
[15] = molecular target: Vascular endothelial growth factor receptor 2 (Homo sapiens) (UniProt P35968); assay: Inhibition of recombinant human KDR (790 to end residues) at 10 uM using myelin basic protein substrate measured after 40 mins in presence of [gamma33P]ATP by scintillation counting method
[16] = molecular target: Serine/threonine-protein kinase 26 (Homo sapiens) (UniProt Q9P289); assay: Inhibition of recombinant human MST4 (4 to 304 residues) at 10 uM using RLGRDKYKTLRQIRQ as substrate measured after 40 mins in presence of [gamma33P]ATP by scintillation counting method
[17] = molecular target: Serine/threonine-protein kinase NLK (Homo sapiens) (UniProt Q9UBE8); assay: Inhibition of recombinant human NLK (121 to end residues) at 10 uM using myelin basic protein as substrate measured after 40 mins in presence of [gamma33P]ATP by scintillation counting method
[18] = tested on: Serine/threonine-protein kinase Chk2 (Homo sapiens), O96017 [I157T]; assay: Inhibition of recombinant human CHK2 I157T mutant (5 to end residues) at 10 uM using KKKVSRSGLYRSPSMPENLNRPR as substrate measured after 40 mins in presence of [gamma33P]ATP by scintillation counting method
Homo sapiens = species: Homo sapiens; assay: Inhibition of recombinant human Plk4 S34T mutant (1 to 273 residues) at 10 uM using casein as substrate measured after 40 mins in presence of [gamma33P]ATP by scintillation counting method
[19] = tested on: Ribosomal protein S6 kinase beta-1 (Homo sapiens), P23443 [T412E]; assay: Inhibition of recombinant human p70S6K T412E mutant (1 to 421 residues) at 10 uM using KKRNRTLTV as substrate measured after 40 mins in presence of [gamma33P]ATP by scintillation counting method
[20] = molecular target: Tyrosine-protein kinase ABL2 (Homo sapiens) (UniProt P42684); assay: Inhibition of recombinant human ARG (38 to end residues) at 10 uM using EAIYAAPFAKKK as substrate measured after 40 mins in presence of [gamma33P]ATP by scintillation counting method
[21] = molecular target: G protein-coupled receptor kinase 5 (Homo sapiens) (UniProt P34947); assay: Inhibition of recombinant full-length human GRK5 at 10 uM using casein as substrate measured after 40 mins in presence of [gamma33P]ATP by scintillation counting method

Sequence of Serine/threonine-protein kinase Chk2 (Homo sapiens), O96017 [I157T] (O96017 whole entry I157T, the tested form may be a part): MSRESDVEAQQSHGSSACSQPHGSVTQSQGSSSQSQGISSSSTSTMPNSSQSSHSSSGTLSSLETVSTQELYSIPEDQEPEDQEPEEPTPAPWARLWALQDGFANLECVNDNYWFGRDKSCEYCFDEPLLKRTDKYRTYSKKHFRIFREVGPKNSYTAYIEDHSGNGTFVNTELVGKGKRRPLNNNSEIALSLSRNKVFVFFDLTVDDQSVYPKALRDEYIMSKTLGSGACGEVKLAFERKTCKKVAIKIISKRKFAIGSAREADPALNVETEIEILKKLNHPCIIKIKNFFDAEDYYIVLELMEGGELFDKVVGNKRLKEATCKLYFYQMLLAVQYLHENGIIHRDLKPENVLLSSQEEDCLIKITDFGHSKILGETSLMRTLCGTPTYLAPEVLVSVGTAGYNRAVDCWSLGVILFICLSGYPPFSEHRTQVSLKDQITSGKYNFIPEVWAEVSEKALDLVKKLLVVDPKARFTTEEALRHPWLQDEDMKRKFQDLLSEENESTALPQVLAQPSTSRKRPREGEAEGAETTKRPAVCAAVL
Sequence of Vascular endothelial growth factor receptor 2 (Homo sapiens) (P35968 whole entry, the tested form may be a part): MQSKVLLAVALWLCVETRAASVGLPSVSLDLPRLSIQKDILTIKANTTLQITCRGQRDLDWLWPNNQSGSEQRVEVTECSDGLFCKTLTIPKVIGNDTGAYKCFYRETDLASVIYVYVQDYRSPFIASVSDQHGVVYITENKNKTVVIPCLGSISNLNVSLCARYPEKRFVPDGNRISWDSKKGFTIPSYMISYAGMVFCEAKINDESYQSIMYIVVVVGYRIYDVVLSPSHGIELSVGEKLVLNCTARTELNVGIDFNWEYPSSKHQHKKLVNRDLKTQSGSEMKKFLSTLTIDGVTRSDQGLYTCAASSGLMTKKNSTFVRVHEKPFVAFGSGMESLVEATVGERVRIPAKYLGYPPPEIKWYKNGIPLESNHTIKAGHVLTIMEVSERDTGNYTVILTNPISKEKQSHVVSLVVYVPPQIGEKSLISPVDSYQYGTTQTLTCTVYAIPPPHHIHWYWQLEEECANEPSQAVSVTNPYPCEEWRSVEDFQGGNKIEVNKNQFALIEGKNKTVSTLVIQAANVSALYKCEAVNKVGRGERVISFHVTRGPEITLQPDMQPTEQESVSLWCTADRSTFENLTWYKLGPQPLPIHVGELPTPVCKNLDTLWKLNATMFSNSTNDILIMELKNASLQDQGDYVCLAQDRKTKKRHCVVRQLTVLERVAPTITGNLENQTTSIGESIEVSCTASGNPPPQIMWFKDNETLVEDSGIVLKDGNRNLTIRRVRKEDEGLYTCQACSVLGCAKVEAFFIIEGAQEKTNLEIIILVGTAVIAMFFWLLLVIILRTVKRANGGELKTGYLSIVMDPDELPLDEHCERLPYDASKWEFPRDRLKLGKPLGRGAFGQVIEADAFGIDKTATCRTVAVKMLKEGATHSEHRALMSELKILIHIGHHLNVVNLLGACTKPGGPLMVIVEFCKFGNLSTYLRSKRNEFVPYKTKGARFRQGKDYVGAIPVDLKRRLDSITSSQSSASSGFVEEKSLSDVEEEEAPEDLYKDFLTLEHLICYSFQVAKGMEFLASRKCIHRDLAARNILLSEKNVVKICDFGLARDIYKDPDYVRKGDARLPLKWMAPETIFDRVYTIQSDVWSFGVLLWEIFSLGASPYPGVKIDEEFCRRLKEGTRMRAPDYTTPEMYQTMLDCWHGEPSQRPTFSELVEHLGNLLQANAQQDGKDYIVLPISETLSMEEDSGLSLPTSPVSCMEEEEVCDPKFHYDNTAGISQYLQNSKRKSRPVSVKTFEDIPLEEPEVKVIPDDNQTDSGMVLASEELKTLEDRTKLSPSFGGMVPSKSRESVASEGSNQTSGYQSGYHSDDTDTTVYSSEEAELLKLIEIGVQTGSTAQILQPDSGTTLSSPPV
Sequence of Bromodomain and WD repeat-containing protein 1 (Homo sapiens) (Q9NSI6 whole entry, the tested form may be a part): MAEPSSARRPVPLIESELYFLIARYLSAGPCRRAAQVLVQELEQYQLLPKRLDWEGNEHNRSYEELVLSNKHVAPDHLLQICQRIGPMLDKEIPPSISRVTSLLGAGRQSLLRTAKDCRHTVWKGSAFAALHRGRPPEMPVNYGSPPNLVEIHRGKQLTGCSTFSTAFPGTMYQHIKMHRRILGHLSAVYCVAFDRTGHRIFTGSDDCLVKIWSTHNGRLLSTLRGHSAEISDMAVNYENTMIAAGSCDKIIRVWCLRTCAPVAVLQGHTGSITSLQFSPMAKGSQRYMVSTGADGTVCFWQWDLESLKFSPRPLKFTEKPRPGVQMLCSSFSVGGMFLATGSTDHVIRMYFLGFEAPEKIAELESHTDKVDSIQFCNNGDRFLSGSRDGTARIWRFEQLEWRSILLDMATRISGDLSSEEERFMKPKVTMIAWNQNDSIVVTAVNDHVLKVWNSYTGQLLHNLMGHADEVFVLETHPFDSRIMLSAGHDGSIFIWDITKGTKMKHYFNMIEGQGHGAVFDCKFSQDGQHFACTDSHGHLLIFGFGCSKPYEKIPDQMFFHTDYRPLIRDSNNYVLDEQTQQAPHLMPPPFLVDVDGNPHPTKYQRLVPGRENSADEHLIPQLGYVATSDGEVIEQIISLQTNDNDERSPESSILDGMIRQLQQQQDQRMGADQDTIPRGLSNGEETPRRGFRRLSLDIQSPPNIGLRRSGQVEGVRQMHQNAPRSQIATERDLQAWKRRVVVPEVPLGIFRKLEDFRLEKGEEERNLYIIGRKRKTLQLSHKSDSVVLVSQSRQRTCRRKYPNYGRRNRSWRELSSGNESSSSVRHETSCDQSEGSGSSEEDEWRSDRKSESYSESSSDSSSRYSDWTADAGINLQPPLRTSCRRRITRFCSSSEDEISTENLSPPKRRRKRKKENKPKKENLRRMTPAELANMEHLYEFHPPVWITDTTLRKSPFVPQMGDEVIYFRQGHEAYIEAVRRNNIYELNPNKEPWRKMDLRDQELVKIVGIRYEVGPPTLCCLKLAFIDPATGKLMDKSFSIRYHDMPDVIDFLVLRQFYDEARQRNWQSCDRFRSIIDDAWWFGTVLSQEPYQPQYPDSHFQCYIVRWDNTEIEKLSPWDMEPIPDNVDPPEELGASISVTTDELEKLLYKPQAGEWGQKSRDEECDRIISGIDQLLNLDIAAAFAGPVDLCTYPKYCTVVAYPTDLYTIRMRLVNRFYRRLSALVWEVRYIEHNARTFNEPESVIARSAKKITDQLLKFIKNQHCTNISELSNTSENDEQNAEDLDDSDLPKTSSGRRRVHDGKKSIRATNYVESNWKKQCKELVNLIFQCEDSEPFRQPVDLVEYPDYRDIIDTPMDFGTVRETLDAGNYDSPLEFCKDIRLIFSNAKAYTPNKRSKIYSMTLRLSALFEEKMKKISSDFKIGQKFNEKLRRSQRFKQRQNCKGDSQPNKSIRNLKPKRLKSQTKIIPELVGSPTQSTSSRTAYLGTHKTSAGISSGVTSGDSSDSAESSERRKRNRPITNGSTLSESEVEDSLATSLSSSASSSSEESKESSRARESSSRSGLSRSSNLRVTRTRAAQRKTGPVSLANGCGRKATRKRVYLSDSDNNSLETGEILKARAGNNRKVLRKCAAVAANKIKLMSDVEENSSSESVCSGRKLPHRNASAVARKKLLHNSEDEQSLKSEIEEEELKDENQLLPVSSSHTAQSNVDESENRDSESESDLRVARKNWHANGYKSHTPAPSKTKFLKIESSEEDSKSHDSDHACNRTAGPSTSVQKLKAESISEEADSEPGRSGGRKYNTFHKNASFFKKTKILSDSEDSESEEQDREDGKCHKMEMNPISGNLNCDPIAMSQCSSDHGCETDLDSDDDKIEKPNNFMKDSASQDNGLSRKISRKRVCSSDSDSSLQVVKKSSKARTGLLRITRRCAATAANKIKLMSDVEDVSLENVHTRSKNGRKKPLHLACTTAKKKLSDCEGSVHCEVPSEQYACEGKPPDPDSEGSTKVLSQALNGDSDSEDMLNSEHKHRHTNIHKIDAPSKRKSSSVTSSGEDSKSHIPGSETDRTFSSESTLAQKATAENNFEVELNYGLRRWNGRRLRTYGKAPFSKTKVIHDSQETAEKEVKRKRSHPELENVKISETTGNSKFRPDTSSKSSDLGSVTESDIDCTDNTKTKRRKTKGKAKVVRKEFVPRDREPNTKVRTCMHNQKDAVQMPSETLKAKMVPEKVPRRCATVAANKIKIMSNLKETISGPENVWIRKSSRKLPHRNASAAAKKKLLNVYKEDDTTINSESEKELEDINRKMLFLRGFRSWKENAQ
Sequence of Serine/threonine-protein kinase NLK (Homo sapiens) (Q9UBE8 whole entry): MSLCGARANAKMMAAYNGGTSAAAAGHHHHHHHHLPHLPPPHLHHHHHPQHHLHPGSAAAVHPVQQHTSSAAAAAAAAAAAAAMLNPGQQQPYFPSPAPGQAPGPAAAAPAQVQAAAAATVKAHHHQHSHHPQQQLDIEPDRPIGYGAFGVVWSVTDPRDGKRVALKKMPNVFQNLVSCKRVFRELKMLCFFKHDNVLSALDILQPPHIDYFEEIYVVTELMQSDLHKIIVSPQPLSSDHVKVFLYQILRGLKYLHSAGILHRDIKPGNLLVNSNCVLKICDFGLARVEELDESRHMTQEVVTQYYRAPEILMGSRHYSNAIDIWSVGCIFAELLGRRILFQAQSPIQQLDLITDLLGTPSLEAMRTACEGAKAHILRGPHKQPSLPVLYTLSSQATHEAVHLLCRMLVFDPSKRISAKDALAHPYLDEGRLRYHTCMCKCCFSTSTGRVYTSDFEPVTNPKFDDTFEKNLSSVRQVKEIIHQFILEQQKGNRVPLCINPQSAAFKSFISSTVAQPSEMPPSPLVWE

For `CN1C[C@H](Nc2nc3cc[nH]c3c(=O)n2C)C[C@H](c2ccc3c(c2)OCCO3)C1`, the Activity [1] was “inactive”, the inhibition [2] was “inactive” and the inhibition [3] was “inactive”. The inhibition [4] was “inactive”, the inhibition [5] was “inactive” and the Activity [6] was “inactive”. For the same compound, the ΔTm [7] was 0.1 °C, the inhibition [8] was “inactive” and the inhibition [9] was “inactive”. The inhibition [10] was “inactive”, the Activity [11] was “inactive” and the inhibition [12] was “inactive”. The inhibition [13] was “inactive”, the inhibition [14] was “inactive” and the inhibition [15] was “inactive”. The inhibition [16] was “inactive”, the inhibition [17] was “inactive” and the inhibition [18] was “inactive”. For the same compound, the inhibition (Homo sapiens) was “inactive”, the inhibition [19] was “inactive” and the inhibition [20] was “inactive”. For the same compound, the inhibition [21] was “inactive”.
